The structures appear in SMILES notation.

For data set [1], the species on record is Mus musculus. Kind of data set: Inhibition of amyloid beta (1 to 42)-induced mPTP opening in mouse HT22 cells assessed as reduction in mitochondrial membrane potential loss by measuring green to red fluorescence ratio at 5 uM preincubated for 10 mins followed by amyloid beta (1 to 42) addition and measured every 1 hr for 3 hrs by JC1 staining based fluorescence assay relative to control. The format is cell-based. Further details: scale not given: the % may be the effect or the level left. An outline of the steps:
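HT-22 cells (30,000/well) were seeded one day before and loaded with 7.5 µM final JC-1 in phenol red-free Opti-MEM for 1 h 15 min at 37 °C, then washed with PBS. Compound (5 µM) was added for 10 min at 37 °C, then Aβ1-42 (5 µM). Red (ex/em 530/580 nm) and green (485/530 nm) fluorescence were read hourly for 3 h. Green/red ratio was expressed versus Aβ alone (100%), as mean of duplicates.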

A short description of data set [2]: Cytotoxicity against mouse HT22 cells assessed as cell viability at 5 uM after 24 hrs by MTT assay relative to control. The format is cell-based, HT-22. The conditions noted are these: read-out: Activity. In short, it runs like this: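 HT-22 cells (5000/well) got compound at 5 µM for 24 h at 37 °C. MTT was added for 2 h, then solubilizer (10% Triton X-100 in isopropanol, 0.1 M HCl) for 1 h at room temperature. Absorbance was read at 570 nm, vehicle-subtracted, and expressed as % viability; mean of duplicates.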

In a further data set the test system is HT-22. Kind of data set: Toxicity in mouse HT22 cells assessed as ATP production level at 5 uM after 7 hrs by luciferase based assay relative to control. It is filed as cell-based. The conditions noted are these: ht-22, 7 h. In short, it runs like this:
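HT-22 cells (10,000/well, seeded the day before; DMEM, 10% FBS, 37 °C, 5% CO2) were exposed to compound (5 µM per footnote) without Aβ for 7 h at 37 °C. Cells were lysed in 1% Triton X-100/TBST, equal protein (BCA) was taken, and ATP was measured with a luciferase kit. Result is % ATP production relative to vehicle; mean of duplicates.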

The species named for data set [3] is Mus musculus. Kind of data set: Inhibition of amyloid beta (1 to 42)-induced mPTP opening in mouse HT22 cells assessed as neuroprotective activity against amyloid beta (1 to 42)-induced toxicity at 5 uM measured after 24 hrs by MTT assay relative to control. It is filed as cell-based. In short, it runs like this: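 HT-22 cells (5000/well) were pretreated with compound for 10 min, then Aβ1-42 was added, both at 5 µM, for 24 h at 37 °C. Viability was read by MTT (2 h; acidic Triton/isopropanol solubilization; A570). Aβ-treated viability was set to 0 and vehicle to 100% protection; mean of duplicates.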
In general terms: Tetrazolium dyes change colour on reduction, which living cells bring about.

The species entered for data set [4] is Mus musculus. Kind of data set: Inhibition of amyloid beta (1 to 42)-induced mPTP opening in mouse HT22 cells assessed as protection against amyloid beta (1 to 42)-induced deterioration of ATP production by measuring ATP recovery at 5 uM preincubated for 10 mins followed by amyloid beta (1 to 42) addition and measured after 7 hrs relative to control. The format is cell-based. Further details: scale not given: the % may be the effect or the level left. An outline of the steps:
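HT-22 cells (10,000/well, seeded the day before) got compound for 10 min at 37 °C, then Aβ1-42; per footnote, both were at 5 µM. After 7 h at 37 °C, cells were washed, lysed in 1% Triton X-100/TBST and protein-normalized by BCA. ATP was measured with a luciferase kit. Aβ-injured level was set to 0 and vehicle to 100% recovery; mean of duplicates.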

Take `O=C(Nc1ccc(Cl)c(Cl)c1)Nc1nccnc1OCc1cccc(F)c1`: the Activity in the data set listed under Mus musculus [1] was 101%.

In the case of `O=C(Nc1ncccc1OCc1cccc(Cl)c1)Nc1cccc2ccccc12`, the Activity in the data set filed under Mus musculus [1] was found to be 106%.

For the compound `O=C(Nc1ccc(Cl)c(Cl)c1)Nc1ncccc1OCc1ccccc1Cl`, the figures for the Activity in the data set filed under Mus musculus [1] and with HT-22 were 36% and 123%, respectively. In addition, in data set [2], the viability at 24 h, 5 µM was 60%.

For `O=C(Nc1ccccc1F)Nc1ncccc1OCc1ccc(Cl)cc1`, the Activity in the data set filed under Mus musculus [1] came out at 27%.

For the compound `Cc1ccc(NC(=O)Nc2ncccc2OCc2cccc(Cl)c2)cc1`, the Activity amounted to 26% in the data set filed under Mus musculus [1], 54% in the data set filed under Mus musculus [4] and 108% in the data set with HT-22. Also, the percent protection against Aβ1-42 toxicity in the data set listed under Mus musculus [3] was found to be 17%. The viability at 24 h, 5 µM in data set [2] came out at 95%.

On to `NC(=O)CN1CCCC1=O` [PIRACETAM], for which the percent protection against Aβ1-42 toxicity in the data set listed under Mus musculus [3] stood at 29%. Further, the Activity in the data set filed under Mus musculus [4] amounted to 127%; in the data set with HT-22 it was 88%.

Take `O=C(Nc1ccccc1)Nc1ncccc1OCc1cccc(F)c1`: in the data set filed under Mus musculus [1], the Activity came to 23%.

Regarding `O=C(Nc1ccc(Cl)c(Cl)c1)Nc1ncccc1OCc1ccc(Cl)cc1`, the Activity in the data set filed under Mus musculus [1] was determined as 47%.

With `O=C(Nc1ccccc1F)Nc1ncccc1OCc1ccc(F)cc1`, the Activity in the data set filed under Mus musculus [1] stood at 27%.

`O=C(Nc1ccc(Cl)c(Cl)c1)Nc1ncccc1OCc1ccccc1`: in the data set filed under Mus musculus [1], the Activity was 19%.

With `O=C(Nc1ncccc1OCc1ccc(Cl)cc1)Nc1cccc2ccccc12`, the Activity in the data set filed under Mus musculus [1] amounted to 52%.

`O=C(Nc1cccc(F)c1)Nc1nccnc1OCc1cccc(F)c1`: the Activity in the data set listed under Mus musculus [1] was determined as 98%.

Take `O=C(Nc1cccc(F)c1)Nc1ncccc1OCc1cccc(Cl)c1`: the values for the Activity in the data set filed under Mus musculus [1], in the data set listed under Mus musculus [4] and with HT-22 were 13%, 69% and 99%, respectively. Also, the percent protection against Aβ1-42 toxicity in the data set filed under Mus musculus [3] was found to be 38%. Further, the viability at 24 h, 5 µM in data set [2] was 91%.

Turning to `Cc1ccc(NC(=O)Nc2nccnc2OCc2cccc(F)c2)cc1`, in the data set listed under Mus musculus [1], the Activity is 96%.

On to `O=C(Nc1cccc(F)c1)Nc1ncccc1OCc1ccccc1`, for which the Activity in the data set filed under Mus musculus [1] was determined as 13%.

On to `O=C(Nc1ccccc1F)Nc1ncccc1OCc1ccccc1Cl`, for which, in the data set listed under Mus musculus [1], the Activity was determined as 38%.

In the case of `O=C(Nc1ccc(C(F)(F)F)cc1)Nc1ncccc1OCc1ccc(Cl)cc1`, the Activity in the data set filed under Mus musculus [1] was found to be 91%.

For the compound `Cc1ccc(NC(=O)Nc2ncccc2OCc2cccc(F)c2)cc1`, the Activity in the data set listed under Mus musculus [1] is 22%.

`O=C(Nc1cccc(Cl)c1)Nc1ncccc1OCc1ccc(F)cc1`: the Activity in the data set filed under Mus musculus [1] turned out to be 91%.

In the case of `O=C(Nc1cccc(F)c1)Nc1ncccc1OCc1ccccc1Cl`, the Activity in the data set filed under Mus musculus [1] is 32%; in the data set listed under Mus musculus [4] it was 78%; in the data set on HT-22, 106%. In addition, the percent protection against Aβ1-42 toxicity in the data set filed under Mus musculus [3] was 14%. The viability at 24 h, 5 µM in data set [2] is 86%.

For `O=C(Nc1ccccc1)Nc1ncccc1OCc1ccccc1Cl`, the Activity in the data set listed under Mus musculus [1] worked out at 80%.

On to `O=C(Nc1ccc(Cl)c(Cl)c1)Nc1ncccc1OCc1cccc(F)c1`, for which the Activity in the data set listed under Mus musculus [1] stood at 35%.

With `O=C(Nc1cccc(Cl)c1)Nc1ncccc1OCc1ccccc1Cl`, the Activity in the data set listed under Mus musculus [1] turned out to be 25%; in the data set filed under Mus musculus [4], 91%; with HT-22, 124%. Further, the percent protection against Aβ1-42 toxicity in the data set listed under Mus musculus [3] turned out to be 21%. Also, the viability at 24 h, 5 µM in data set [2] is 84%.

`O=C(Nc1ccc(C(F)(F)F)cc1)Nc1ncccc1OCc1cccc(F)c1`: the Activity in the data set listed under Mus musculus [1] was found to be 23%.

Turning to `Cc1ccc(NC(=O)Nc2ncccc2OCc2ccccc2Cl)cc1`, the Activity in the data set listed under Mus musculus [1] was 22%.

`O=C(Nc1cccc(Cl)c1)Nc1ncccc1OCc1ccc(Cl)cc1`: the Activity in the data set listed under Mus musculus [1] stood at 46%.

Take `O=C(Nc1ccccc1F)Nc1ncccc1OCc1cccc(F)c1`: the Activity in the data set listed under Mus musculus [1] is 23%.

Regarding `O=C(Nc1ccc(Cl)c(Cl)c1)Nc1ncccc1OCc1cccc(Cl)c1`, in the data set listed under Mus musculus [1], the Activity amounted to 10%.

As to `O=C(Nc1ccc(C(F)(F)F)cc1)Nc1ncccc1OCc1cccc(Cl)c1`, the Activity in the data set filed under Mus musculus [1] turned out to be 27%.

On to `O=C(Nc1cccc(F)c1)Nc1ncccc1OCc1cccc(F)c1`, for which the Activity in the data set listed under Mus musculus [1] worked out at 34%.

Regarding `O=C(Nc1ccccc1F)Nc1nccnc1OCc1ccccc1`, the Activity in the data set filed under Mus musculus [1] amounted to 123%.

For `O=C(Nc1cccc(F)c1)Nc1ncccc1OCc1ccc(Cl)cc1`, in the data set listed under Mus musculus [1], the Activity was 15%.

Take `O=C(Nc1ncccc1OCc1ccccc1Cl)Nc1cccc2ccccc12`: in the data set listed under Mus musculus [1], the Activity was 77%.

On to `O=C(Nc1ccccc1F)Nc1ncccc1OCc1ccccc1`, for which the Activity in the data set filed under Mus musculus [1] came out at 69%.

For the compound `O=C(NCc1ccccc1)Nc1ncccc1OCc1cccc(F)c1`, the Activity in the data set filed under Mus musculus [1] came out at 9%.

As to `O=C(Nc1ccccc1F)Nc1ncccc1OCc1cccc(Cl)c1`, the Activity came to 11% in the data set listed under Mus musculus [1], 43% in the data set filed under Mus musculus [4] and 104% in the data set on HT-22. The percent protection against Aβ1-42 toxicity in the data set listed under Mus musculus [3] stood at 67%. In addition, the viability at 24 h, 5 µM in data set [2] is 115%.

Take `O=C(Nc1cccc(F)c1)Nc1ncccc1OCc1ccc(F)cc1`: the Activity in the data set listed under Mus musculus [1] was determined as 18%.

For `O=C(Nc1cccc(Cl)c1)Nc1ncccc1OCc1cccc(Cl)c1`, the Activity in the data set filed under Mus musculus [1] stood at 55%.

On to `O=C(Nc1cccc(F)c1)Nc1nccnc1OCc1ccccc1`, for which the Activity in the data set listed under Mus musculus [1] turned out to be 111%.

On to `O=C(NCc1ccccc1)Nc1nccnc1OCc1cccc(F)c1`, for which the Activity in the data set filed under Mus musculus [1] was determined as 69%.

Consider `Cc1ccc(NC(=O)Nc2ncccc2OCc2ccc(Cl)cc2)cc1`, for which the Activity in the data set listed under Mus musculus [1] came to 44%.

For the compound `O=C(Nc1ccccc1)Nc1ncccc1OCc1cccc(Cl)c1`, the Activity turned out to be 14% in the data set listed under Mus musculus [1], 90% in the data set listed under Mus musculus [4] and 109% in the data set with HT-22. Moreover, the percent protection against Aβ1-42 toxicity in the data set listed under Mus musculus [3] is 31%. Besides, the viability at 24 h, 5 µM in data set [2] is 98%.

The record behind these values is ChEMBL document CHEMBL4251623, “Synthesis and evaluation of 2-(3-arylureido)pyridines and 2-(3-arylureido)pyrazines as potential modulators of Aβ-induced mitochondrial dysfunction in Alzheimer's disease” (Eur J Med Chem, 2018).
